Reference: ChEMBL document CHEMBL4177548, “Neuroprotective Lignans from the Fruits of Schisandra bicolor var. tuberculata” (2017)
Activity calls are given as the source filed them. The calls are words filed in the database; no cut-off is given here.

Key:
SH-SY5Y [1] = assay: Neuroprotective activity against Abeta (25 to 35)-induced cytotoxicity in human SH-SY5Y cells at 50 uM pre-incubated for 2 hrs before Abeta (25 to 35) addition for 14 hrs by MTT assay (reference value: 60.2%); type: functional, cell-based
SH-SY5Y [2] = assay: Neuroprotective activity against Abeta (25 to 35)-induced cytotoxicity in human SH-SY5Y cells at 0.0032 uM pre-incubated for 2 hrs before Abeta (25 to 35) addition for 14 hrs by MTT assay (reference value: 60.2 to 73.5%); type: functional
SH-SY5Y [3] = assay: Neuroprotective activity against H2O2-induced cytotoxicity in human SH-SY5Y cells at 0.0032 to 2 uM pre-incubated for 2 hrs before H2O2 addition for 14 hrs by MTT assay relative to untreated control; type: functional
How it was run: (§1)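 Hydrogen peroxide injury: SH-SY5Y cells (DMEM, 10% FBS, penicillin/streptomycin) were seeded at 15 000 cells/well and left 24 h. They received test compounds at 0.0032, 0.08 or 2 μM for 2 h before 350 μM H2O2. MTT read-out followed at 14 h: DMSO dissolution, OD 570 nm. Viability is expressed as % of control, triplicate, means ± SEM, one-way ANOVA with Newman-Keuls.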

SH-SY5Y [4] = assay: Neuroprotective activity against Abeta (25 to 35)-induced cytotoxicity in human SH-SY5Y cells at 2 uM pre-incubated for 2 hrs before Abeta (25 to 35) addition for 14 hrs by MTT assay (reference value: 60.2 to 73.5%); type: functional
SH-SY5Y [5] = assay: Neuroprotective activity against Abeta (25 to 35)-induced cytotoxicity in human SH-SY5Y cells at 0.08 uM pre-incubated for 2 hrs before Abeta (25 to 35) addition for 14 hrs by MTT assay (reference value: 60.2 to 73.5%); type: functional
SH-SY5Y [6] = assay: Neuroprotective activity against Abeta (25 to 35)-induced cytotoxicity in human SH-SY5Y cells at 0.0032 to 2 uM pre-incubated for 2 hrs before Abeta (25 to 35) addition for 14 hrs by MTT assay relative to untreated control; type: functional
SH-SY5Y [7] = assay: Neuroprotective activity against H2O2-induced cytotoxicity in human SH-SY5Y cells at 0.0032 uM pre-incubated for 2 hrs before H2O2 addition for 14 hrs by MTT assay relative to untreated control; type: functional, cell-based; how it was run: as §1
SH-SY5Y [8] = assay: Neuroprotective activity against CoCl2-induced cytotoxicity in human SH-SY5Y cells at 0.0032 uM pre-incubated for 2 hrs before CoCl2 addition for 14 hrs by MTT assay relative to untreated control; type: functional, cell-based
How it was run: (§2)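 SH-SY5Y cells were kept in DMEM with 10% FBS plus penicillin/streptomycin and plated at 15 000 cells/well for 24 h. They were pretreated 2 h with compound (0.0032, 0.08, 2 μM), then challenged with 300 μM CoCl2 (chosen to give 50–70% viability). After 14 h, MTT was added, DMSO-solubilised and read at 570 nm. Values are normalized to control (100%), means ± SEM of three replicates.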

SH-SY5Y [9] = assay: Neuroprotective activity against CoCl2-induced cytotoxicity in human SH-SY5Y cells at 0.0032 to 2 uM pre-incubated for 2 hrs before CoCl2 addition for 14 hrs by MTT assay relative to untreated control; type: functional; how it was run: as §2

Compound | Activity (SH-SY5Y [1]) [%] | Activity (SH-SY5Y [2]) [%] | Activity (SH-SY5Y [3]) [%] | Activity (SH-SY5Y [4]) [%] | Activity (SH-SY5Y [5]) [%] | Activity (SH-SY5Y [6]) [%] | Activity (SH-SY5Y [7]) | Activity (SH-SY5Y [8]) | Activity (SH-SY5Y [9]) [%]
VITAMIN E | 72.5 | – | – | – | – | – | – | – | –
COc1cc(C[C@H](CO)[C@H](C)Cc2ccc(O)c(OC)c2)ccc1O | – | 77.4 | >15 | 69.2 | 74.3 | – | – | – | –
C=C(Cc1ccc2c(c1)OCO2)[C@H](C)Cc1ccc(O)c(OC)c1 | – | 84.7 | – | 78.1 | 78.5 | >15 | Active | – | –
COc1cc(C[C@@H](COC(C)=O)[C@@H](C)Cc2ccc(O)c(OC)c2)ccc1O | – | 74.1 | >15 | 83.2 | 81 | >15 | – | – | –
COc1cc([C@H]2O[C@@H](c3ccc4c(c3)OCO4)[C@H](C)[C@H]2COC(C)=O)ccc1O | – | 68.6 | >15 | 79.3 | 88.6 | >15 | Active | Active | –
COc1cc([C@H]2O[C@@H](c3ccc(OC)c(OC)c3)[C@H](C)[C@H]2C)ccc1O | – | 81.7 | – | 75.3 | 75.3 | – | – | Active | –
COc1ccc([C@H]2O[C@H](c3ccc(OC)c(OC)c3)[C@@H](C)[C@H]2C)cc1OC [GANSCHISANDRINE] | – | 75.1 | – | 79.8 | 85.3 | >15 | – | – | >15
COc1cc(C[C@@H](C)[C@H](C)[C@@H](O)c2ccc3c(c2)OCO3)ccc1O | – | 81.6 | >15 | 76.6 | 83.3 | >15 | Active | Active | >15
COc1cc(C[C@H](CO)[C@H](C)Cc2ccc3c(c2)OCO3)ccc1O | – | 70.8 | – | 84.2 | 83.6 | – | – | – | –
COc1ccc([C@H]2O[C@@H](c3ccc(OC)c(OC)c3)[C@H](C)[C@@H]2C)cc1OC [GALGRAVIN] | – | 76.9 | >15 | 86.7 | 92.9 | >15 | – | – | –
C[C@@H]1[C@@H](CO)[C@H](c2ccc3c(c2)OCO3)O[C@H]1c1ccc2c(c1)OCO2 | – | 71.3 | – | 87.3 | 94.3 | >15 | – | Active | –
COc1cc(C[C@H](C)[C@H](COC(C)=O)Cc2ccc3c(c2)OCO3)ccc1O | – | 73.1 | >15 | 87 | 80.2 | >15 | – | – | –
COc1cc(C[C@@H](C)[C@H](C)Cc2ccc3c(c2)OCO3)ccc1O | – | 73.5 | >15 | 72 | 77.1 | – | – | Active | –
COc1cc(C[C@@H](COC(C)=O)[C@@H](C)Cc2ccc3c(c2)OCO3)ccc1O | – | 68.3 | – | 69 | 80.8 | – | – | – | –
COc1ccc(C(=O)O[C@H](c2ccc(OC)c(OC)c2)[C@@H](C)C(C)=O)cc1OC | – | 78.4 | – | 80.4 | 85.1 | >15 | – | Active | –
COc1cc(C[C@@H](C)[C@H](C)Cc2ccc(O)c(OC)c2)ccc1O [(-)-DIHYDROGUAIARETICACID] | – | 79.2 | – | 80.8 | 85.1 | – | Active | Active | >15
COc1cc(C[C@H](C)[C@H](CO)Cc2ccc3c(c2)OCO3)ccc1O | – | 75.8 | – | 82.4 | 88.2 | >15 | – | Active | –
COc1cc([C@H]2c3cc4c(cc3C[C@@H](C)[C@@H]2C)OCO4)ccc1O | – | 84.5 | – | 75.7 | 71.9 | >15 | – | Active | –
COc1ccc([C@@H]2O[C@@H](c3ccc(O)c(OC)c3)[C@@H](C)[C@H]2C)cc1O | – | 64.5 | – | 71 | 77.1 | >15 | – | – | –
